This is an account of results in ChEMBL document CHEMBL4011632, “Design, Synthesis, and Evaluation of Thiazolidine-2,4-dione Derivatives as a Novel Class of Glutaminase Inhibitors” (J Med Chem, 2017).

One experiment concerns MDA-MB-231. As to the kind of experiment: Growth inhibition of human MDA-MB-231 cells after 72 hrs by MTS assay. The conditions noted are these: MDA-MB-231, 72 h. The experiment is classed as functional, cell-based. The procedure, abridged:
(§1)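 Growth inhibition by MTS viability read-out. Cells seeded in 96-well plates at 4000/well (AsPC-1) or 8500/well (MDA-MB-231). Mean ± SD from at least three independent experiments, each in duplicate.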

Experiment [1] addresses T1, Glutaminase kidney isoform, mitochondrial (Homo sapiens, UniProt O94925).
T1 sequence (O94925 whole entry): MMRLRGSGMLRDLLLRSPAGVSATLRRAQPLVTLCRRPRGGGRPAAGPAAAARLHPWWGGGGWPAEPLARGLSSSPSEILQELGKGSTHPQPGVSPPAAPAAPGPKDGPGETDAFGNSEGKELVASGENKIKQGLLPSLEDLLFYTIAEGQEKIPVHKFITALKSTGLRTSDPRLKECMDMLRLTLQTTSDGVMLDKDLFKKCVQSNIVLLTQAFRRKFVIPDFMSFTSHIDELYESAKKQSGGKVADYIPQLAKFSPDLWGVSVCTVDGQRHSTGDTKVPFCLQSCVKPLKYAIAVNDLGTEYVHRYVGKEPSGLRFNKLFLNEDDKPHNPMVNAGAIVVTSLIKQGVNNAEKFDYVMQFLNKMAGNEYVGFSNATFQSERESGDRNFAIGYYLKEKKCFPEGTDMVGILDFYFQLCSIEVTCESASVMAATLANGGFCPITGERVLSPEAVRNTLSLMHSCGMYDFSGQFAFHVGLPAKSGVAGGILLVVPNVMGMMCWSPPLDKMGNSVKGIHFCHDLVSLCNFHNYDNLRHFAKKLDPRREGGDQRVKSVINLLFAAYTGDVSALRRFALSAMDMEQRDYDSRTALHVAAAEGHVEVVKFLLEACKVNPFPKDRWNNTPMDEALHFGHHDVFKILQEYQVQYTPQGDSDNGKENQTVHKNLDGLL
Briefly: Inhibition of recombinant human His-tagged KGA (L123 to L669 residues) expressed in Escherichia coli BL21(DE3)pLysS using glutamine substrate preincubated for 10 mins followed by substrate addition measured after 60 mins by glutamate dehydrogenase coupled enzyme assay.

Experiment [2] relates to ASPC1. As to the kind of experiment: Anticlonogenic activity against human Aspc-1 cells at 10 uM after 21 days by crystal violet staining based assay relative to control. The format is functional. The note with it: ASPC1, 504 h. The essentials: (§2)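 Anchorage-dependent colony formation: AsPC-1 cells seeded at 1000 cells/well in six-well plates and treated with compound. Colony formation is expressed as percent of vehicle treatment. Mean ± SD from at least three independent experiments, each in duplicate.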

For experiment [3], the target named is T1, Glutaminase kidney isoform, mitochondrial. As to the kind of experiment: Inhibition of recombinant human MCF7 cells derived His-tagged GAC (L123 to S598 residues) expressed in Escherichia coli C41(DE3)pLysS using glutamine as substrate preincubated for 10 mins followed by substrate addition measured after 60 mins by glutamate dehydrogenase coupled enzyme assay. The procedure, abridged:
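Human GAC cloned from MCF7 cDNA into pET28a(+) as a His-tagged construct. Expressed in E. coli C41(DE3)pLysS in Terrific Broth with kanamycin, induced with 1 mM IPTG for 6 h at 25 °C. Purified on Ni2+ resin with 500 mM imidazole elution and exchanged into 50 mM NaH2PO4, 50 mM Tris-HCl pH 8.0, 2 mM DTT, 50% glycerol. Activity measured by two-step glutaminase assay.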

In experiment [4] the target is T2, Glutaminase liver isoform, mitochondrial (Homo sapiens, UniProt Q9UI32).
T2 sequence (Q9UI32 whole entry): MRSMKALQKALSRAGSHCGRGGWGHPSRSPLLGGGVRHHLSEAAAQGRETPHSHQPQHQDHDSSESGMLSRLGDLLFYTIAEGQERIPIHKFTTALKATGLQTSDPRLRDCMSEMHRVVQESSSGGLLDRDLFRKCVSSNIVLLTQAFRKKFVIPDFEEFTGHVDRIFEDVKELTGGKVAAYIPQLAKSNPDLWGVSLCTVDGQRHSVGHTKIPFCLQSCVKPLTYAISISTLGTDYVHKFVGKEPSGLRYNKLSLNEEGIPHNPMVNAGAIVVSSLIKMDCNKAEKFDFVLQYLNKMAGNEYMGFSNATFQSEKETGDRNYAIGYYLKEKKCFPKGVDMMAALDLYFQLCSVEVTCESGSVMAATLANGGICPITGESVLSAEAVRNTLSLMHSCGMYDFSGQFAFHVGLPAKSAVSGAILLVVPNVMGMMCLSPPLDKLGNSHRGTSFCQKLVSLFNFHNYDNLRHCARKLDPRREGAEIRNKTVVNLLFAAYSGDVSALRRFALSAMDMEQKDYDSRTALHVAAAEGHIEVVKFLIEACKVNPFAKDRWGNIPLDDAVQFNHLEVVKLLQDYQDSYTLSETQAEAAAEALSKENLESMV
Briefly: Inhibition of recombinant human His-tagged GAB (P56 to V602 residues) expressed in Escherichia coli C41(DE3)pLysS using glutamine as substrate preincubated for 10 mins followed by substrate addition measured after 60 mins by glutamate dehydrogenase coupled enzyme assay.

The species named for another experiment is Homo sapiens. As to the kind of experiment: Selectivity index, ratio of IC50 for recombinant human His-tagged GAB (P56-V602 residues) expressed in Escherichia coli C41(DE3)pLysS to IC50 for recombinant human His-tagged KGA (L123 to L669 residues) expressed in Escherichia coli BL21(DE3)pLysS.
Experiment [5] concerns ASPC1. As to the kind of experiment: Growth inhibition of human Aspc-1 cells after 72 hrs by MTS assay. The experiment is classed as functional, cell-based. The conditions noted are these: ASPC1, 72 h. The procedure, abridged: as §1
Experiment [6] has as its system ASPC1. Briefly: Anticlonogenic activity against human Aspc-1 cells at 2 uM after 21 days by crystal violet staining based assay relative to control. The format is functional. The conditions noted are these: ASPC1, 504 h. The essentials: as §2

Consider `CCc1cc(-c2ccc(-n3c(-c4ccccc4)cc(/C=C4\SC(=O)NC4=O)c3-c3ccccc3)cc2)ccc1/C=C1\SC(=O)NC1=O`, for which the IC50 in the experiment on MDA-MB-231 was determined as 8200 nM; in experiment [1], 56 nM; in experiment [3] it was 217 nM; in experiment [4], 1240 nM; in the experiment with ASPC1 [5], 8800 nM. Also, testing at 10 µM in the experiment with ASPC1 [2] gave an inhibition of 91%. Moreover, the Ratio IC50 in the experiment listed under Homo sapiens amounted to 22. Besides, in the experiment on ASPC1 [6], at 2 µM the inhibition was 51%.
With `CCc1cc(-c2ccc(-n3c(C)cc(/C=C4\SC(=O)NC4=O)c3C)cc2OC)ccc1/C=C1\SC(=O)NC1=O`, the IC50 in experiment [1] turned out to be 66 nM; in experiment [3], 177 nM; in experiment [4], 1190 nM. Besides, in the experiment filed under Homo sapiens, the Ratio IC50 is 18.
The like results for `Cc1cc(/C=C2\SC(=O)NC2=O)c(C)n1-c1ccc(Br)cc1` were, in that order, 3100 nM, 5370 nM, greater than 100000 nM and greater than 32.
`COc1cc(-n2c(-c3cccs3)cc(/C=C3\SC(=O)NC3=O)c2-c2cccs2)ccc1-c1ccc(/C=C2\SC(=O)NC2=O)cc1`: the IC50 in the experiment on MDA-MB-231 worked out at 10600 nM; in experiment [1], 35 nM; in experiment [3] it was 53 nM; in experiment [4], 269 nM; in the experiment with ASPC1 [5], 11900 nM. In the experiment with ASPC1 [2], this compound came in with an inhibition at 10 µM of 95%. Also, in the experiment filed under Homo sapiens, the Ratio IC50 came out at 7.7. For the same compound, the inhibition at 2 µM with ASPC1 [6] worked out at 89%.
Consider `COc1cc(-n2c(C)cc(/C=C3\SC(=O)NC3=O)c2C)ccc1-c1ccc(/C=C2\SC(=O)NC2=O)cc1`, for which the IC50 was determined as 243 nM in experiment [1], 355 nM in experiment [3] and 2140 nM in experiment [4]. The Ratio IC50 in the experiment listed under Homo sapiens was 8.8.
Turning to `COc1cc(-n2c(-c3ccccc3)cc(/C=C3\SC(=O)NC3=O)c2-c2ccccc2)ccc1-c1ccc(/C=C2\SC(=O)NC2=O)cc1`, the IC50 was determined as 8900 nM in the experiment on MDA-MB-231; 48 nM in experiment [1]; 148 nM in experiment [3]; 787 nM in experiment [4]; 12000 nM with ASPC1 [5]. Testing at 10 µM in the experiment with ASPC1 [2] gave an inhibition of 95%. In addition, the Ratio IC50 in the experiment listed under Homo sapiens was determined as 16. In the experiment with ASPC1 [6], 2 µM produced 90% inhibition.
In the case of `O=C1NC(=O)/C(=C/c2cc(-c3cccs3)n(-c3ccc(Br)cc3)c2-c2cccs2)S1`, the IC50 in experiment [1] was 754 nM; in experiment [3], 1270 nM; in experiment [4], 3780 nM. Besides, the Ratio IC50 in the experiment listed under Homo sapiens worked out at 5.
For the compound `O=C1NC(=O)/C(=C/c2cc(-c3ccccc3)n(-c3ccc(Br)cc3)c2-c2ccccc2)S1`, the IC50 worked out at 4900 nM in experiment [1], 8760 nM in experiment [3] and 11800 nM in experiment [4]. In addition, the Ratio IC50 in the experiment listed under Homo sapiens came to 2.4.
Regarding `CCc1cc(-c2ccc(-n3c(C)cc(/C=C4\SC(=O)NC4=O)c3C)cc2)ccc1/C=C1\SC(=O)NC1=O`, the IC50 in the experiment with MDA-MB-231 turned out to be 15300 nM; in experiment [1], 39 nM; in experiment [3], 87 nM; in experiment [4], 1030 nM; in the experiment with ASPC1 [5], 12500 nM. In addition, the inhibition at 10 µM in the experiment on ASPC1 [2] is 59%. Moreover, the Ratio IC50 in the experiment listed under Homo sapiens was 26. In the experiment with ASPC1 [6], this compound showed an inhibition at 2 µM of 28%.
In the case of `Cc1cc(/C=C2\SC(=O)NC2=O)c(C)n1-c1ccc(-c2ccc(/C=C3\SC(=O)NC3=O)cc2)c(O)c1`, the IC50 in experiment [1] worked out at 247 nM; in experiment [3], 760 nM; in experiment [4] it was 5720 nM. In addition, in the experiment filed under Homo sapiens, the Ratio IC50 amounted to 23.
Turning to `CCc1cc(-c2ccc(-n3c(-c4cccs4)cc(/C=C4\SC(=O)NC4=O)c3-c3cccs3)cc2)ccc1/C=C1\SC(=O)NC1=O`, the IC50 with MDA-MB-231 worked out at 26300 nM; in experiment [1], 54 nM; in experiment [3], 391 nM; in experiment [4], 1720 nM; in the experiment with ASPC1 [5], 24800 nM. This compound also returned an inhibition at 10 µM in the experiment with ASPC1 [2] of 89%. Also, the Ratio IC50 in the experiment listed under Homo sapiens was found to be 32. Testing at 2 µM with ASPC1 [6] gave an inhibition of 44%.
Consider `CCc1cc(-c2ccc(-n3c(C)cc(/C=C4\SC(=O)NC4=O)c3C)cc2C#N)ccc1/C=C1\SC(=O)NC1=O`, for which the figures for the IC50 in experiment [1], in experiment [3] and in experiment [4] were 59 nM, 92 nM and 1190 nM, respectively. In the experiment listed under Homo sapiens, the Ratio IC50 came out at 20.

By IC50 is commonly meant the midpoint of a concentration-inhibition curve. In general, inhibition refers to the drop in the measured response relative to a control, in per cent. A high value points to a strong effect.
